Results on 2 molecules are retold here after ChEMBL document CHEMBL1147045, “Targeting thioredoxin reductase is a basis for cancer therapy by arsenic trioxide” (2007).

The subject of assay [1] is MCF7. The assay can be described thus: Reduction of glutathione synthesis in human MCF7 cells at 25 uM after 25 hrs. In kind it is functional. The arrangement: scale not given: the % may be the effect or the level left.
Assay [2] relates to MCF7. The assay is described as follows: Reduction of human MCF7 cell growth at 5.0 uM after 48 hrs by XTT assay. Type of assay: functional, cell-based. A digest of the protocol:
(§1)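 MCF-7 cells in RPMI 1640/10% FCS were seeded at 6 × 10^3 cells per well, grown overnight, then exposed to ATO for 24 or 48 h. Medium was replaced with XTT labeling mixture for 3 h and A492 of the formazan read as the measure of proliferation/viability.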
(Formazan colour is commonly taken as a measure of viable cells.)

In assay [3] the target is T1, Thioredoxin reductase 1, cytoplasmic (Rattus norvegicus) (UniProt O89049).
T1 sequence (whole entry): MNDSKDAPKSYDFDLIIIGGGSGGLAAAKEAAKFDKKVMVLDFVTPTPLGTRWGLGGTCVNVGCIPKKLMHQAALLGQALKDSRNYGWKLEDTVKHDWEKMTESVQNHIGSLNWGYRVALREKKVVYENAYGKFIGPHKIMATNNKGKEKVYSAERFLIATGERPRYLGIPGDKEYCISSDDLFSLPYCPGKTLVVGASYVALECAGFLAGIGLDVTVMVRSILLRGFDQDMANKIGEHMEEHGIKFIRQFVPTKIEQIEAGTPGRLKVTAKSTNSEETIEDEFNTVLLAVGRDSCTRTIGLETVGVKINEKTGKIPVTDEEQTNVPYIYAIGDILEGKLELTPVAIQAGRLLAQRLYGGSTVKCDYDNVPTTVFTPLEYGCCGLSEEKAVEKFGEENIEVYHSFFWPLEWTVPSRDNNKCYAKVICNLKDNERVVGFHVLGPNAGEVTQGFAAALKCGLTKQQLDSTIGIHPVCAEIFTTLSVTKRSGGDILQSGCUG
The assay is described as follows: Inhibition of NADPH-reduced rat recombinant TrxR1 at 0.1 uM attenuated in presence of 1 mM Glutathione after 30 minis. The method in brief: (§2)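 NADPH-reduced rat TrxR (10 nM) with 2 μM human Trx, with or without 1 mM GSH, was incubated with ATO for 30 min in Tris/EDTA pH 7.5 containing 200 μM NADPH. Trx-system activity was read after adding 200 μM NADPH/160 μM insulin, as ΔA340/min over the initial 5 min.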

Assay [4] deals with MCF7. The assay is described as follows: Reduction of human MCF7 cell growth at 2.5 uM after 48 hrs by XTT assay. In kind it is functional, cell-based. A digest of the protocol:
as §1

The target of assay [5] is T1, Thioredoxin reductase 1, cytoplasmic (Rattus norvegicus). The assay can be described thus: Inhibition of NADPH-reduced rat recombinant TrxR1 at 0.25 uM attenuated in presence of 1 mM Glutathione after 30 minis. The method in brief: as §2
Another assay concerns Escherichia coli. The assay is described as follows: Inhibition of Escherichia coli thioredoxin upto 5 uM by insulin reduction method. The method in brief: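 25 nM E. coli TrxR plus 2 μM E. coli Trx were preincubated with ATO for 30 min in 50 mM Tris·HCl/1 mM EDTA pH 7.5 with 200 μM NADPH. Then 200 μM NADPH/160 μM insulin was added and A340 followed. Activity was taken as ΔA340/min over the initial 5 min.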

The test system of assay [6] is MCF7. The assay can be described thus: Inhibition of human MCF7 cell growth after 24 hrs by XTT assay. Type of assay: functional, cell-based. A digest of the protocol: as §1
Assay [7] addresses T1, Thioredoxin reductase 1, cytoplasmic (Rattus norvegicus). The assay is described as follows: Inhibition of NADPH-reduced rat recombinant TrxR1 at >0.5 uM attenuated in presence of 1 mM Glutathione after 30 minis. The method in brief:
as §2

The target is the same in assay [8]. The assay is described as follows: Inhibition of NADPH-reduced rat recombinant TrxR1 assessed as […] by DTNB reduction assay. A digest of the protocol: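 Recombinant rat TrxR1 (50 nM), NADPH-reduced, was preincubated with ATO (0.05–5 μM) for 30 min in 50 mM Tris·HCl/1 mM EDTA pH 7.5 with 200 μM NADPH. Activity was then measured with 5 mM DTNB by following A412; the rate was the slope over the initial 2 min. Duplicate experiments; IC50 after 30-min incubation.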

Active and inactive are the calls of the source. The rule behind the calls is not given here.

In turn, `CCCCS(=N)(=O)CCC(N)C(=O)O` (centres undefined) [BUTHIONINE SULFOXIMINE] came in with an Activity with MCF7 [1] of 80%.

`O=[As][As+](=O)[O-]` (centres undefined): the outcome (in the assay with MCF7 [2]; in assay [3]; with MCF7 [4]; in [5]) was Active. For the same molecule, the result (in the assay with Escherichia coli; in the assay with MCF7 [6]; in assay [7]; in [8]) was inactive.
